Measurements taken from ChEMBL document CHEMBL1156749 (Bioorg Med Chem Lett, 2009).

The molecules below were run against Transporter (Rattus norvegicus, UniProt Q63380) (assay: Displacement of [3H]nisoxetine from NET in rat brain).
Transporter, sequence (Q63380 whole entry): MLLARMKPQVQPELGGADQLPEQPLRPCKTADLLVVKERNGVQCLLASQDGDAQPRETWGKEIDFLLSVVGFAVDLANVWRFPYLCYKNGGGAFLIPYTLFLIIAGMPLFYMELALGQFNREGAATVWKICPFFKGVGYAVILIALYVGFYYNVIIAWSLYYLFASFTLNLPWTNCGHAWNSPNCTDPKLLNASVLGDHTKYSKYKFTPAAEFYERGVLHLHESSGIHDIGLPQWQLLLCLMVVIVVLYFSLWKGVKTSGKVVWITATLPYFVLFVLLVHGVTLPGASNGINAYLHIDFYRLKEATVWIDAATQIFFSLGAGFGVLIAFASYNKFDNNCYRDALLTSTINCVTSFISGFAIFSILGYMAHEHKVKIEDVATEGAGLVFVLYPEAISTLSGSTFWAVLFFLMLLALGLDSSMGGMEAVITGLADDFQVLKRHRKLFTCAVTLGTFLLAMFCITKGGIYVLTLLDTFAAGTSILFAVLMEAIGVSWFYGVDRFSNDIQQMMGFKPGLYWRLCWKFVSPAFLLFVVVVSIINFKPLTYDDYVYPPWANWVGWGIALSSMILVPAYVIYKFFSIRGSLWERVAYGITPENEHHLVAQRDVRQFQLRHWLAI
Format: tissue-based
`C1=C(c2ccccc2)CC2CCC1N2` (centres undefined) gave a Ki of 1290 nM.
For `Clc1ccc(CO[C@@]2(c3ccccc3)C[C@H]3CC[C@@H](C2)N3)cc1`, the Ki was 101 nM.
`Clc1ccc([C@]2(OCc3ccccc3)C[C@H]3CC[C@@H](C2)N3)cc1` showed a Ki of 1720 nM.
Work on `Clc1ccc(CO[C@@]2(c3ccccc3)C[C@H]3CC[C@@H](C2)N3)cc1Cl` yielded a Ki of 996 nM.
For `Clc1ccc(C2=CC3CCC(C2)N3)cc1` (centres undefined), the Ki was 120 nM.
Molecule `Clc1ccc(CO[C@@]2(c3ccc(Cl)c(Cl)c3)C[C@H]3CC[C@@H](C2)N3)cc1Cl` has a Ki of 2550 nM.
With `Clc1ccc(C2=CC3CCC(C2)N3)cc1Cl` (centres undefined) the Ki was 20 nM.
For `Clc1ccc([C@]2(OCc3ccccc3)C[C@H]3CC[C@@H](C2)N3)cc1Cl`, the Ki was 1230 nM.
For `Clc1ccc(CO[C@@]2(c3ccc(Cl)cc3)C[C@H]3CC[C@@H](C2)N3)cc1`, the Ki was 2370 nM.
For `FC(F)(F)c1ccc([C@]2(OCc3ccccc3)C[C@H]3CC[C@@H](C2)N3)cc1`, the Ki was 5440 nM.
With `FC(F)(F)c1ccc(C2=CC3CCC(C2)N3)cc1` (centres undefined) the Ki was 777 nM.

The molecules below were run against Sodium-dependent dopamine transporter (Rattus norvegicus, UniProt P23977) (assay: Displacement of [3H]WIN-35428 from DAT in rat brain).
Sodium-dependent dopamine transporter, sequence (P23977 whole entry): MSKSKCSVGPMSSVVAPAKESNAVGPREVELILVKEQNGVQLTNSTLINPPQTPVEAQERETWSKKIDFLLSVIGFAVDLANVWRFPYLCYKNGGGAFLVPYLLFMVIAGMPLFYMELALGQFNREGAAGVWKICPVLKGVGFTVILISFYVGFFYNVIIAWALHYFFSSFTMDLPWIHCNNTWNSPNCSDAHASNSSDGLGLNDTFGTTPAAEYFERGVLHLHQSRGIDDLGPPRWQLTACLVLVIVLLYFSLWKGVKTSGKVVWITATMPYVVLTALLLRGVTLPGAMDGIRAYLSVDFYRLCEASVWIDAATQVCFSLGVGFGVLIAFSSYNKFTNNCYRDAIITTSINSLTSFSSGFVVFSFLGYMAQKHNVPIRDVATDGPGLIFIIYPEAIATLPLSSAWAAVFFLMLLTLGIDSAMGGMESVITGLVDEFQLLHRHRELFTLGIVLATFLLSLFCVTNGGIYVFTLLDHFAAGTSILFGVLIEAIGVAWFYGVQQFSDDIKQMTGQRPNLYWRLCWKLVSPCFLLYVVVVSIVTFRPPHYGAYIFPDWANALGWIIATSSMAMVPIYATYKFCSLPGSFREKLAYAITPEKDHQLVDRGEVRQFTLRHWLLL
Format: tissue-based
Summary of the method: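 Radioligand displacement from monoamine transporters in rat brain tissue: [3H]WIN 35,428 for DAT, [3H]citalopram for SERT, [3H]nisoxetine for NET. Test agents were used as oxalate salts, and Ki was derived from displacement. Values are mean ± SEM of three experiments, each run in triplicate.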
In the case of `C1=C(c2ccccc2)CC2CCC1N2` (centres undefined), the Ki is reported as 1220 nM.
`Clc1ccc(CO[C@@]2(c3ccccc3)C[C@H]3CC[C@@H](C2)N3)cc1` showed a Ki of 22 nM.
`Clc1ccc([C@]2(OCc3ccccc3)C[C@H]3CC[C@@H](C2)N3)cc1` was tested, and the Ki was 172 nM.
`Clc1ccc(CO[C@@]2(c3ccccc3)C[C@H]3CC[C@@H](C2)N3)cc1Cl` was tested, and the Ki was 16 nM.
`Clc1ccc(C2=CC3CCC(C2)N3)cc1` (centres undefined) showed a Ki of 231 nM.
`Clc1ccc(CO[C@@]2(c3ccc(Cl)c(Cl)c3)C[C@H]3CC[C@@H](C2)N3)cc1Cl` showed a Ki of 2930 nM.
`Clc1ccc(C2=CC3CCC(C2)N3)cc1Cl` (centres undefined) was tested, and the Ki was 16 nM.
With `Clc1ccc([C@]2(OCc3ccccc3)C[C@H]3CC[C@@H](C2)N3)cc1Cl` the Ki was 716 nM.
For `Clc1ccc(CO[C@@]2(c3ccc(Cl)cc3)C[C@H]3CC[C@@H](C2)N3)cc1`, the Ki was 63 nM.
`FC(F)(F)c1ccc([C@]2(OCc3ccccc3)C[C@H]3CC[C@@H](C2)N3)cc1` showed a Ki of 1390 nM.
For `Fc1ccc(C2=CC3CCC(C2)N3)cc1` (centres undefined), the Ki was 1060 nM.
In the case of `c1ccc(CO[C@@]2(c3ccccc3)C[C@H]3CC[C@@H](C2)N3)cc1`, the Ki is reported as 117 nM.
Work on `FC(F)(F)c1ccc(C2=CC3CCC(C2)N3)cc1` (centres undefined) yielded a Ki of 1490 nM.

These molecules were tested against Sodium-dependent serotonin transporter (Rattus norvegicus, UniProt P31652) (assay: Displacement of [3H]citalopram from SERT in rat brain).
Sodium-dependent serotonin transporter, sequence (P31652 whole entry): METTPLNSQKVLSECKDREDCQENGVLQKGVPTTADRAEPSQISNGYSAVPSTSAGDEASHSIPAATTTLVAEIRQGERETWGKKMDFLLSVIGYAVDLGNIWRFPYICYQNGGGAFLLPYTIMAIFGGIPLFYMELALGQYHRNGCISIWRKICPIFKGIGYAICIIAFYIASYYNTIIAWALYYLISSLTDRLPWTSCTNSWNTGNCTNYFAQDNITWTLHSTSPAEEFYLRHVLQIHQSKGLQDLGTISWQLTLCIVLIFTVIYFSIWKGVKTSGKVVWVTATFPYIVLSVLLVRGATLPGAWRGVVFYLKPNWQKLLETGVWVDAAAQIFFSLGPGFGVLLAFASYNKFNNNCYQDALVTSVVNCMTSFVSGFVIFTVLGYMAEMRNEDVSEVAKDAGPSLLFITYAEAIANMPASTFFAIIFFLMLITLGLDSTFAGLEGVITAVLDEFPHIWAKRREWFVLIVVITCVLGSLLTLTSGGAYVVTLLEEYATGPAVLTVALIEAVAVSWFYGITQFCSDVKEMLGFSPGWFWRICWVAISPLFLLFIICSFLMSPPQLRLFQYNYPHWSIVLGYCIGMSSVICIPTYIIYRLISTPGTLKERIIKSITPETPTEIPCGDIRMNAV
Format: tissue-based
Work on `C1=C(c2ccccc2)CC2CCC1N2` (centres undefined) yielded a Ki of 176 nM.
`Clc1ccc(CO[C@@]2(c3ccccc3)C[C@H]3CC[C@@H](C2)N3)cc1` was tested, and the Ki was 6.1 nM.
With `Clc1ccc([C@]2(OCc3ccccc3)C[C@H]3CC[C@@H](C2)N3)cc1` the Ki was 65 nM.
With `Clc1ccc(CO[C@@]2(c3ccccc3)C[C@H]3CC[C@@H](C2)N3)cc1Cl` the Ki was 0.061 nM.
`Clc1ccc(C2=CC3CCC(C2)N3)cc1` (centres undefined) showed a Ki of 2.8 nM.
Work on `Clc1ccc(CO[C@@]2(c3ccc(Cl)c(Cl)c3)C[C@H]3CC[C@@H](C2)N3)cc1Cl` yielded a Ki of 4.7 nM.
`Clc1ccc(C2=CC3CCC(C2)N3)cc1Cl` (centres undefined) was tested, and the Ki was 0.3 nM.
With `Clc1ccc([C@]2(OCc3ccccc3)C[C@H]3CC[C@@H](C2)N3)cc1Cl` the Ki was 62 nM.
In the case of `Clc1ccc(CO[C@@]2(c3ccc(Cl)cc3)C[C@H]3CC[C@@H](C2)N3)cc1`, the Ki is reported as 0.1 nM.
`FC(F)(F)c1ccc([C@]2(OCc3ccccc3)C[C@H]3CC[C@@H](C2)N3)cc1` gave a Ki of 534 nM.
Work on `c1ccc(CO[C@@]2(c3ccccc3)C[C@H]3CC[C@@H](C2)N3)cc1` yielded a Ki of 247 nM.
Work on `FC(F)(F)c1ccc(C2=CC3CCC(C2)N3)cc1` (centres undefined) yielded a Ki of 1.8 nM.

Organism: Rattus norvegicus
Test: Selectivity ratio of Ki for rat NET to Ki for SERT
Summary of the method: (§1)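 Ratio of Ki values from rat brain tissue displacement assays: [3H]WIN 35,428 for DAT, [3H]citalopram for SERT, [3H]nisoxetine for NET. Test agents were oxalate salts. Each Ki is the mean of three experiments run in triplicate.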
Work on `C1=C(c2ccccc2)CC2CCC1N2` (centres undefined) yielded a Ratio of 7.3.
With `Clc1ccc(CO[C@@]2(c3ccccc3)C[C@H]3CC[C@@H](C2)N3)cc1` the Ratio was 17.
`Clc1ccc([C@]2(OCc3ccccc3)C[C@H]3CC[C@@H](C2)N3)cc1` showed a Ratio of 26.
For `Clc1ccc(CO[C@@]2(c3ccccc3)C[C@H]3CC[C@@H](C2)N3)cc1Cl`, the Ratio was 16300.
With `Clc1ccc(C2=CC3CCC(C2)N3)cc1` (centres undefined) the Ratio was 43.
Molecule `Clc1ccc(CO[C@@]2(c3ccc(Cl)c(Cl)c3)C[C@H]3CC[C@@H](C2)N3)cc1Cl` has a Ratio of 543.
Molecule `Clc1ccc(C2=CC3CCC(C2)N3)cc1Cl` (centres undefined) has a Ratio of 67.
`Clc1ccc(CO[C@@]2(c3ccc(Cl)c(Cl)c3)C[C@H]3CC[C@@H](C2)N3)cc1` was tested, and the Ratio was 246.
Work on `Clc1ccc([C@]2(OCc3ccccc3)C[C@H]3CC[C@@H](C2)N3)cc1Cl` yielded a Ratio of 20.
In the case of `Clc1ccc(CO[C@@]2(c3ccc(Cl)cc3)C[C@H]3CC[C@@H](C2)N3)cc1`, the Ratio is reported as 23700.
`FC(F)(F)c1ccc([C@]2(OCc3ccccc3)C[C@H]3CC[C@@H](C2)N3)cc1` showed a Ratio of 10.
`FC(F)(F)c1ccc(C2=CC3CCC(C2)N3)cc1` (centres undefined) showed a Ratio of 432.

Organism: Rattus norvegicus
Test: Selectivity ratio of Ki for rat NET to Ki for DAT
Summary of the method: as §1
With `C1=C(c2ccccc2)CC2CCC1N2` (centres undefined) the Ratio was 1.1.
`Clc1ccc(CO[C@@]2(c3ccccc3)C[C@H]3CC[C@@H](C2)N3)cc1` gave a Ratio of 4.6.
In the case of `Clc1ccc([C@]2(OCc3ccccc3)C[C@H]3CC[C@@H](C2)N3)cc1`, the Ratio is reported as 10.
`Clc1ccc(CO[C@@]2(c3ccccc3)C[C@H]3CC[C@@H](C2)N3)cc1Cl` was tested, and the Ratio was 62.
Molecule `Clc1ccc(C2=CC3CCC(C2)N3)cc1` (centres undefined) has a Ratio of 0.52.
Work on `Clc1ccc(CO[C@@]2(c3ccc(Cl)c(Cl)c3)C[C@H]3CC[C@@H](C2)N3)cc1Cl` yielded a Ratio of 0.87.
Molecule `Clc1ccc(C2=CC3CCC(C2)N3)cc1Cl` (centres undefined) has a Ratio of 1.3.
`Clc1ccc(CO[C@@]2(c3ccc(Cl)c(Cl)c3)C[C@H]3CC[C@@H](C2)N3)cc1` was tested, and the Ratio was 5.4.
Work on `Clc1ccc([C@]2(OCc3ccccc3)C[C@H]3CC[C@@H](C2)N3)cc1Cl` yielded a Ratio of 1.7.
With `Clc1ccc(CO[C@@]2(c3ccc(Cl)cc3)C[C@H]3CC[C@@H](C2)N3)cc1` the Ratio was 38.
Work on `FC(F)(F)c1ccc([C@]2(OCc3ccccc3)C[C@H]3CC[C@@H](C2)N3)cc1` yielded a Ratio of 3.9.
`Fc1ccc(C2=CC3CCC(C2)N3)cc1` (centres undefined) showed a Ratio of 1.9.

Organism: Rattus norvegicus
Test: Selectivity ratio of Ki for rat DAT to Ki for SERT
Summary of the method: as §1
`C1=C(c2ccccc2)CC2CCC1N2` (centres undefined) showed a Ratio of 6.9.
With `Clc1ccc(CO[C@@]2(c3ccccc3)C[C@H]3CC[C@@H](C2)N3)cc1` the Ratio was 3.6.
`Clc1ccc([C@]2(OCc3ccccc3)C[C@H]3CC[C@@H](C2)N3)cc1` gave a Ratio of 2.7.
`Clc1ccc(CO[C@@]2(c3ccccc3)C[C@H]3CC[C@@H](C2)N3)cc1Cl` showed a Ratio of 258.
Molecule `Clc1ccc(C2=CC3CCC(C2)N3)cc1` (centres undefined) has a Ratio of 83.
In the case of `Clc1ccc(CO[C@@]2(c3ccc(Cl)c(Cl)c3)C[C@H]3CC[C@@H](C2)N3)cc1Cl`, the Ratio is reported as 601.
`Clc1ccc(C2=CC3CCC(C2)N3)cc1Cl` (centres undefined) was tested, and the Ratio was 53.
`Clc1ccc(CO[C@@]2(c3ccc(Cl)c(Cl)c3)C[C@H]3CC[C@@H](C2)N3)cc1` showed a Ratio of 46.
Molecule `Clc1ccc([C@]2(OCc3ccccc3)C[C@H]3CC[C@@H](C2)N3)cc1Cl` has a Ratio of 11.
Molecule `Clc1ccc(CO[C@@]2(c3ccc(Cl)cc3)C[C@H]3CC[C@@H](C2)N3)cc1` has a Ratio of 630.
`FC(F)(F)c1ccc([C@]2(OCc3ccccc3)C[C@H]3CC[C@@H](C2)N3)cc1` gave a Ratio of 2.6.
With `Fc1ccc(C2=CC3CCC(C2)N3)cc1` (centres undefined) the Ratio was 8.2.
`c1ccc(CO[C@@]2(c3ccccc3)C[C@H]3CC[C@@H](C2)N3)cc1` showed a Ratio of 0.47.
For `FC(F)(F)c1ccc(C2=CC3CCC(C2)N3)cc1` (centres undefined), the Ratio was 830.
